Experimental data published in ChEMBL document CHEMBL1138494, “Human glucagon receptor antagonists with thiazole cores. A novel series with superior pharmacokinetic properties” (J Med Chem, 2009).
Active and inactive are the calls of the source. The calls are words filed in the database; no cut-off is given here.

What was measured:
[1] = Cmax in fasted Sprague-Dawley rat at 1.9 mg/kg, iv and 3.7 mg/kg, po by HTLC-MS/MS analysis; assay type: ADME, organism-based; conditions: in vivo
Method in brief: (§1)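 Rats were dosed intravenously and perorally in separate arms, and plasma concentration-time profiles were obtained. Half-life was taken from the iv arm. Clearance, oral bioavailability, Cmax and Tmax were derived from the profiles.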

Homo sapiens [2] = organism: Homo sapiens; test: Selectivity for human recombinant glucagon receptor over human GLP1R
[3] = Clearance in fasted Sprague-Dawley rat at 1.9 mg/kg, iv and 3.7 mg/kg, po by HTLC-MS/MS analysis; assay type: ADME, organism-based; conditions: in vivo; method in brief: as §1
Glucagon receptor [4] = biological target: T1, Glucagon receptor (Homo sapiens, UniProt P47871); test: Displacement of [125I]porcine glucagon from human recombinant glucagon receptor expressed in BHK cells by scintillation proximity assay; assay type: cell-based
[5] = Tmax in fasted Sprague-Dawley rat at 1.9 mg/kg, iv and 3.7 mg/kg, po by HTLC-MS/MS analysis; assay type: ADME, organism-based; conditions: in vivo
Method in brief: (§2)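 Plasma concentration–time profiles were recorded after separate intravenous and peroral dosing at the per-compound doses listed. T_max is reported in min alongside C_max (ng/mL), intravenous half-life and clearance ((mL/min)/kg).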

[6] = Half life in fasted Sprague-Dawley rat plasma at 1.9 mg/kg, iv by HTLC-MS/MS analysis; assay type: ADME, organism-based; set-up: dose 1.9 mg/kg, route intravenous; method in brief: as §1
[7] = biological target: T2, Gastric inhibitory polypeptide receptor (Homo sapiens, UniProt P48546); test: Displacement of [125I]porcine GIP from human recombinant GIPR receptor expressed in BHK cells by scintillation proximity assay; assay type: cell-based
T2 sequence (P48546 whole entry): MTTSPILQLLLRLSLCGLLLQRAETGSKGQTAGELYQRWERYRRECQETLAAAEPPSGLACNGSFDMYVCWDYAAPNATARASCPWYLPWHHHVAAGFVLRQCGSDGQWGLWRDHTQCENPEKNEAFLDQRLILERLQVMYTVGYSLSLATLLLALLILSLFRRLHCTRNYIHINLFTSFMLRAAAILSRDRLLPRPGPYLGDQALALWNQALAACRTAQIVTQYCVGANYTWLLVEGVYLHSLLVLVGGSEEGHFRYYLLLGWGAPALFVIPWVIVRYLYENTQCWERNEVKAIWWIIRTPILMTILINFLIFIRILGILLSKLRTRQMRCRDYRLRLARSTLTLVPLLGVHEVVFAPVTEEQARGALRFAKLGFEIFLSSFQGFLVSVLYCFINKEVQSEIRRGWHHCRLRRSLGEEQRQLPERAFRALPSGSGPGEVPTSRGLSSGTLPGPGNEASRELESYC

Homo sapiens [8] = organism: Homo sapiens; test: Selectivity ratio of IC50 for human recombinant glucagon receptor to IC50 for human recombinant GIPR
Method in brief: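 Competition binding of compounds to recombinant human glucagon and GIP receptors on BHK cell membranes, run in parallel as a scintillation proximity assay and, for selected compounds, as a membrane filtration assay.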

[9] = Oral bioavailability in fasted Sprague-Dawley rat at 3.7 mg/kg by HTLC-MS/MS analysis; assay type: ADME, organism-based; conditions: in vivo
Method in brief: (§3)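 Separate intravenous and peroral dosing arms per compound, with plasma concentration followed against time. Oral bioavailability (F_po) is reported per compound together with the intravenous half-life and clearance. The dose used for each arm is listed per compound.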

[10] = Tmax in fasted Sprague-Dawley rat at 1.6mg/kg, iv and 3 mg/kg, po; assay type: ADME, organism-based; set-up: dose 3 mg/kg, route oral; conditions: in vivo; method in brief: as §2
[11] = Clearance in fasted Sprague-Dawley rat at 1.66 mg/kg, iv and 3 mg/kg, po; assay type: ADME, organism-based; conditions: in vivo; method in brief: as §1
[12] = Half life in fasted Sprague-Dawley rat plasma at 1.66 mg/kg, iv by HTLC-MS/MS analysis; assay type: ADME, organism-based; set-up: dose 1.66 mg/kg, route intravenous; method in brief: as §1
[13] = Cmax in fasted Sprague-Dawley rat at 1.66mg/kg, iv and 3 mg/kg, po; assay type: ADME, organism-based; set-up: dose 3 mg/kg, route oral; conditions: in vivo; method in brief: as §1
[14] = Oral bioavailability in fasted Sprague-Dawley rat at 3 mg/kg by HTLC-MS/MS analysis; assay type: ADME, organism-based; conditions: in vivo; method in brief: as §3
[15] = Clearance in fasted Beagle dog at 0.25 mg/kg, iv and 0.5 mg/kg, po; assay type: ADME, organism-based, Canis lupus familiaris; conditions: in vivo
Method in brief: (§4)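 Dogs were dosed at 0.25 mg/kg iv and 0.5 mg/kg po, and plasma concentration was followed over time. Half-life came from the iv arm; clearance, Cmax and Tmax were also derived.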

[16] = Binding affinity to glucagon receptor in dog liver membrane by membrane filter assay; assay type: cell membranes, Canis lupus familiaris
[17] = Oral bioavailability in fasted Sprague-Dawley rat at 3.15 mg/kg by HTLC-MS/MS analysis; assay type: ADME, organism-based; conditions: in vivo; method in brief: as §3
[18] = Tmax in fasted Sprague-Dawley rat at 1.6 mg/kg, iv and 3.15 mg/kg, po by HTLC-MS/MS analysis; assay type: ADME, organism-based; conditions: in vivo; method in brief: as §2
[19] = Tmax in fasted Beagle dog at 0.25 mg/kg, iv and 0.5 mg/kg, po; assay type: ADME, organism-based, Canis lupus familiaris; conditions: in vivo; method in brief: as §2
Glucagon receptor [20] = biological target: Glucagon receptor (Rattus norvegicus, UniProt P30082); test: Binding affinity to glucagon receptor in rat liver membrane by membrane filter assay; assay type: cell membranes
[21] = Half life in fasted Sprague-Dawley rat plasma at 1.6 mg/kg, iv by HTLC-MS/MS analysis; assay type: ADME, organism-based; set-up: dose 1.6 mg/kg, route intravenous; method in brief: as §1
[22] = Half life in fasted Beagle dog at 0.25 mg/kg, iv; assay type: ADME, organism-based, Canis lupus familiaris; set-up: dose 0.25 mg/kg, route intravenous; conditions: in vivo; method in brief: as §4
[23] = Oral bioavailability in fasted Beagle dog at 0.5 mg/kg; assay type: ADME, organism-based, Canis lupus familiaris; conditions: in vivo; method in brief: as §3
[24] = Clearance in fasted Sprague-Dawley rat at 1.6 mg/kg, iv and 3.15 mg/kg, po by HTLC-MS/MS analysis; assay type: ADME, organism-based; conditions: in vivo; method in brief: as §1
[25] = Binding affinity to glucagon receptor in rabbit liver membrane by membrane filter assay; assay type: cell membranes, Oryctolagus cuniculus
Hepatocyte [26] = test: Inhibition of glucagon-stimulated glucose production in human primary hepatocytes preincubated for 10 mins before glucagon addition by NADH-linked hexokinase assay; assay type: functional, cell-based
Method in brief: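 Cultured primary human hepatocytes were preincubated with compound for 10 min, then glycogenolysis was induced with 5 nM glucagon for 60 min. Glucose in the medium was measured against basal glycogenolysis. Albumin was present in the assay medium. IC50 was calculated from four experiments, mean ± SEM.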

[27] = biological target: T2, Gastric inhibitory polypeptide receptor; test: Binding affinity to human recombinant GIPR expressed in BHK cells by membrane filter assay; assay type: cell-based
Glucagon receptor [28] = biological target: T1, Glucagon receptor; test: Binding affinity to human recombinant glucagon receptor expressed in BHK cells by membrane filter assay; assay type: cell-based
[29] = Binding affinity to glucagon receptor in monkey liver membrane by membrane filter assay; assay type: cell membranes, Macaca mulatta
Glucagon receptor [30] = biological target: Glucagon receptor (Mus musculus, UniProt Q61606); test: Binding affinity to glucagon receptor in mouse liver membrane by membrane filter assay; assay type: cell membranes
[31] = Cmax in fasted Beagle dog at 0.25 mg/kg, iv and 0.5 mg/kg, po; assay type: ADME, organism-based, Canis lupus familiaris; conditions: in vivo; method in brief: as §4
[32] = Binding affinity to glucagon receptor in pig liver membrane by membrane filter assay; assay type: cell membranes, Sus scrofa
[33] = Cmax in fasted Sprague-Dawley rat at 1.6 mg/kg, iv and 3.15 mg/kg, po by HTLC-MS/MS analysis; assay type: ADME, organism-based; conditions: in vivo; method in brief: as §1
Hepatocyte [34] = test: Inhibition of glucagon-stimulated glucose production in rat primary hepatocytes; assay type: functional, cell-based
[35] = Oral bioavailability in fasted Sprague-Dawley rat at 3.34 mg/kg by HTLC-MS/MS analysis; assay type: ADME, organism-based; conditions: in vivo; method in brief: as §3
[36] = Cmax in fasted Sprague-Dawley rat at 1.66 mg/kg, iv and 3.34 mg/kg, po by HTLC-MS/MS analysis; assay type: ADME, organism-based; conditions: in vivo; method in brief: as §1
[37] = Tmax in fasted Sprague-Dawley rat at 1.66 mg/kg, iv and 3.34 mg/kg, po by HTLC-MS/MS analysis; assay type: ADME, organism-based; conditions: in vivo; method in brief: as §2
[38] = Clearance in fasted Sprague-Dawley rat at 1.66 mg/kg, iv and 3.34 mg/kg, po by HTLC-MS/MS analysis; assay type: ADME, organism-based; conditions: in vivo; method in brief: as §1

T1 sequence (P47871 whole entry): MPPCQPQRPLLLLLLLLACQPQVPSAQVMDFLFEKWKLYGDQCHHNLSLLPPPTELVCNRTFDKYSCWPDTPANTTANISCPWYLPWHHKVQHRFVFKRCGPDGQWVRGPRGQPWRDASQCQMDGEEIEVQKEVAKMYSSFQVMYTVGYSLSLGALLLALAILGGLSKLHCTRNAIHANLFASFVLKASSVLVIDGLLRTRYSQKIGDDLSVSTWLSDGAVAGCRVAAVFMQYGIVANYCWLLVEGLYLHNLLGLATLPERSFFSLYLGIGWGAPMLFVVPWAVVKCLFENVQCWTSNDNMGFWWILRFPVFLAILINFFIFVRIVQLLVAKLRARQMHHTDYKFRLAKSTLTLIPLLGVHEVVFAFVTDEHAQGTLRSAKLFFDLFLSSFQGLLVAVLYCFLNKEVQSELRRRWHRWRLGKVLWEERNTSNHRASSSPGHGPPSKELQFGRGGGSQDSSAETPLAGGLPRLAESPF
Sequence of Glucagon receptor (Mus musculus, UniProt Q61606) (Q61606 whole entry): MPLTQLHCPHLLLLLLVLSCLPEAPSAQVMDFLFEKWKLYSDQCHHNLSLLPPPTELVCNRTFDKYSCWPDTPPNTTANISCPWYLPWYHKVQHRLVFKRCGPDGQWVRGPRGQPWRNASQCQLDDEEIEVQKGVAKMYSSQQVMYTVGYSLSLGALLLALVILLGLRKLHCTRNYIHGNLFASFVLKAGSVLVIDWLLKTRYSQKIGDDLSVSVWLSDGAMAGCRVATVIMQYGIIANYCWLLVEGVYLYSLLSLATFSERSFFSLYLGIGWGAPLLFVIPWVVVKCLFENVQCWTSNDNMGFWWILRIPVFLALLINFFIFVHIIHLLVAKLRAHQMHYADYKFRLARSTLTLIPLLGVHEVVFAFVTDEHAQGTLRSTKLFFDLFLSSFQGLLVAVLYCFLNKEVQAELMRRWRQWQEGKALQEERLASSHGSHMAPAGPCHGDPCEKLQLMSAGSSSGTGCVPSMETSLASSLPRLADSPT
Sequence of Glucagon receptor (Rattus norvegicus, UniProt P30082) (P30082 whole entry): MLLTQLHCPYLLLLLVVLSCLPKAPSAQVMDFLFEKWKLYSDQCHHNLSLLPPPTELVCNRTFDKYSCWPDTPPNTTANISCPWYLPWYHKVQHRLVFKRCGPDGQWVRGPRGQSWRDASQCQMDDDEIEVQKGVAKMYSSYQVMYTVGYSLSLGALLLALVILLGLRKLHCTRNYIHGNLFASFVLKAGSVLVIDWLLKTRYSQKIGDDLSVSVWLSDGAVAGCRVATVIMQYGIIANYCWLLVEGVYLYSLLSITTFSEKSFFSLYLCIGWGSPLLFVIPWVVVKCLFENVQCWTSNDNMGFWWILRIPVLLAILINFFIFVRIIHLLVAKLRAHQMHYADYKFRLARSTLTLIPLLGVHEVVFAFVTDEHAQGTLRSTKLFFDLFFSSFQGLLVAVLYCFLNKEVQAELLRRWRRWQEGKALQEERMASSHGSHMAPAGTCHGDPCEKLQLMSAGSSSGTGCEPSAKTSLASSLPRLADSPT

Row | SMILES | fold change (FC) (Homo sapiens [2]) | IC50 (Glucagon receptor [4]) [nM] | IC50 [7] [nM] | fold change (FC) (Homo sapiens [8]) | IC50 [27] [nM] | IC50 (Glucagon receptor [28]) [nM] | also measured
1 | O=C(O)CCNC(=O)c1ccc(CN(c2ccc(C3=CCCCC3)cc2)c2nc(-c3ccc(OC(F)(F)F)cc3)cs2)cc1 | > 50 | 36 | 207 | 5 |  |  | Cmax [1]: 47 ng/mL; clearance [3]: 34 mL/min/kg; Tmax [5]: 1.5 h; half-life [6]: 0.717 h; bioavailability [9]: 3%
2 | CC(C)(C)c1ccc(-c2csc(N(Cc3ccc(C(=O)NCCC(=O)O)cc3)c3ccc(C(C)(C)C)cc3)n2)cc1 | > 50 | 315 | 729 | 5 |  |  | 
3 | Cc1cc(N(Cc2ccc(C(=O)NCCC(=O)O)cc2)c2nc(-c3cc(C(F)(F)F)cc(C(F)(F)F)c3)cs2)ccc1C(C)C | > 50 | 131 | 584 | 5 |  |  | 
4 | O=C(NC[C@@H](O)C(=O)O)c1ccc(CN(c2ccc3c(c2)CCC3)c2nc(-c3ccc(C(F)(F)F)cc3)cs2)cc1 | > 50 | 261 | > 1000 | 5 |  |  | 
5 | O=C(O)CCNC(=O)c1ccc(N(Cc2ccc3c(c2)Cc2ccccc2-3)c2nc(-c3ccc(C(F)(F)F)cc3)cs2)cc1 | > 50 | 78 | 645 | 5 |  |  | Tmax [10]: 1.5 h; clearance [11]: 31 mL/min/kg; half-life [12]: 0.667 h; Cmax [13]: 93 ng/mL; bioavailability [14]: 13%
6 | O=C(O)CCNC(=O)c1ccc(CN(c2ccc3c(c2)CCCC3)c2nc(-c3ccc(Cl)c(Cl)c3)cs2)cc1 | > 50 | 79 | 830 | 5 | 390 | 54 | clearance [15]: 1.44 mL/min/kg; IC50 [16]: 81 nM; bioavailability [17]: 36%; Tmax [18]: 1 h; Tmax [19]: 0.85 h; IC50 (Glucagon receptor [20]): 1600 nM; half-life [21]: 1.73 h; half-life [22]: 2.07 h; bioavailability [23]: 92%; clearance [24]: 5 mL/min/kg; IC50 [25]: 1900 nM; IC50 (Hepatocyte [26]): 4000 nM; IC50 [29]: 55 nM; IC50 (Glucagon receptor [30]): 452 nM; Cmax [31]: 1190 ng/mL; IC50 [32]: 3300 nM; Cmax [33]: 1180 ng/mL; inhibition (Hepatocyte [34]): inactive
7 | O=C(O)CCNC(=O)c1ccc(CN(c2ccc3c(c2)CCC3)c2nc(-c3ccc(OC(F)(F)F)cc3)cs2)cc1 | > 50 | 85 | 950 | 5 | 770 | 96 | IC50 (Glucagon receptor [20]): 4400 nM; bioavailability [35]: 87%; Cmax [36]: 704 ng/mL; half-life [12]: 1.02 h; IC50 (Hepatocyte [26]): 8600 nM; Tmax [37]: 4 h; IC50 [29]: 94 nM; clearance [38]: 15 mL/min/kg; IC50 (Glucagon receptor [30]): 680 nM; inhibition (Hepatocyte [34]): inactive
8 | O=C(O)CCNC(=O)c1ccc(CN(c2nc(-c3ccc(Cl)c(Cl)c3)cs2)C2CCCc3ccccc32)cc1 (centres undefined) | > 50 | 531 | 1110 | 5 |  |  | 
9 | O=C(O)CCNC(=O)c1ccc(N(Cc2ccc3c(c2)Cc2ccccc2-3)c2nc(-c3ccc(Cl)cc3)cs2)cc1 | > 50 | 93 | 555 | 5 | 320 | 34 | 
10 | CC(C)(C)c1ccc(-c2csc(N(Cc3ccc(C(=O)NCCC(=O)O)cc3)c3ccc(C4=CCCCC4)cc3)n2)cc1 | > 50 | 118 | 721 | 5 |  |  | bioavailability [17]: 2%; Tmax [18]: 1.5 h; half-life [21]: 0.5 h; clearance [24]: 39 mL/min/kg; Cmax [33]: 13 ng/mL
